# Reference: ChEMBL document CHEMBL1165950, “Design and synthesis of new potent anticancer pyrazoles with high FLT3 kinase inhibitory selectivity” (Bioorg Med Chem, 2010)
# What was measured:
# Assay type in all cases: functional
# [1] = Cytotoxicity against human Hs 578T cells assessed as cell growth at 10 uM after 48 hrs by sulforhodamine B assay; conditions: read-out: Activity
# [2] = tested on: NCI/ADR-RES; test: Growth inhibition of human NCI/ADR-RES cells after 48 hrs by sulforhodamine B assay; conditions: for CC50: read-out: LC50 (the source's name)
# Outline: (§1)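 NCI 60-cell screen, five-dose mode. Cells grown in RPMI 1640 with 5% FBS and 2 mM L-glutamine and plated at 5000-40,000 cells/well according to doubling time. After 24 h preincubation, a Tz plate was TCA-fixed. Five concentrations (10-fold or 1/2 log dilutions) were applied for 48 h at 37 °C. SRB staining read at 515 nm. IC50 taken from [(Ti-Tz)/(C-Tz)]×100 = 50.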
# [3] = tested on: K562; test: Growth inhibition of human K562 cells after 48 hrs by sulforhodamine B assay; conditions: K562, 48 h; outline: as §1
# [4] = tested on: CCRF-CEM; test: Cytotoxicity against human CCRF-CEM cells assessed as cell growth at 0.001 uM after 48 hrs by sulforhodamine B assay; conditions: read-out: Activity
# Outline: (§2)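 NCI-60 five-dose screen. Cells were grown in RPMI 1640 with 5% FBS and 2 mM L-glutamine, plated at 5000–40,000 cells/well and preincubated for 24 h. Time-zero plates were TCA-fixed. DMSO-solubilized drug was added at five concentrations (10-fold or ½-log serial dilutions) for 48 h at 37 °C, 5% CO2. Cells were TCA-fixed, stained with 0.4% SRB and read at 515 nm. Percent growth used time-zero, control and test absorbances.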
# [5] = tested on: NCI-H23; test: Growth inhibition of human NCI-H23 cells after 48 hrs by sulforhodamine B assay; conditions: NCI-H23, 48 h; for CC50: read-out: LC50 (the source's name); outline: as §1
# [6] = tested on: BT-549; test: Cytotoxicity against human BT549 cells assessed as cell growth at 0.001 uM after 48 hrs by sulforhodamine B assay; conditions: BT-549, 48 h, read-out: Activity; outline: as §2
# [7] = tested on: NCI/ADR-RES; test: Cytotoxicity against human NCI/ADR-RES cells assessed as cell growth at 0.01 uM after 48 hrs by sulforhodamine B assay; conditions: read-out: Activity
# [8] = tested on: MDA-MB-435; test: Cytotoxicity against human MDA-MB-435 cells assessed as cell growth at 10 uM; conditions: read-out: Activity
# Outline: (§3)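 NCI-60 screen: cells grown in RPMI 1640 with 5% FBS and 2 mM L-glutamine, plated at 5000–40,000 cells/well according to doubling time, and preincubated 24 h at 37 °C, 5% CO2. The single 10 µM dose (DMSO stock) was added, then incubated 48 h. Cells were TCA-fixed and stained with 0.4% SRB, read at 515 nm, and growth % calculated against time-zero and control plates.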
# [9] = tested on: NCI/ADR-RES; test: Cytotoxicity against human NCI/ADR-RES cells assessed as cell growth at 0.001 uM after 48 hrs by sulforhodamine B assay; conditions: read-out: Activity
# [10] = tested on: OVCAR-3; test: Cytotoxicity against human OVCAR-3 cells assessed as cell growth at 10 uM; conditions: read-out: Activity; outline: as §3
# [11] = tested on: LOX IMVI; test: Cytotoxicity against human LOXIMVI cells assessed as cell growth at 1 uM after 48 hrs by sulforhodamine B assay; conditions: read-out: Activity
# [12] = tested on: NCI/ADR-RES; test: Cytotoxicity against human NCI/ADR-RES cells assessed as cell growth at 100 nM after 48 hrs by sulforhodamine B assay; conditions: read-out: Activity
# [13] = tested on: DU-145; test: Cytotoxicity against human DU145 cells assessed as cell growth at 100 nM after 48 hrs by sulforhodamine B assay; conditions: DU-145, 48 h, read-out: Activity
# [14] = tested on: A549; test: Cytotoxicity against human A549 cells assessed as cell growth at 10 uM; conditions: read-out: Activity
# Outline: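 Single-dose NCI-60 screen at 10 µM. Cells were grown in RPMI 1640 with 5% FBS and 2 mM L-glutamine, then treated for 48 h at 37 °C. Protein was measured by SRB staining with absorbance at 515 nm. Percentage growth was recorded, and inhibition percentage was calculated as 100 minus growth percentage.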
# [15] = tested on: MDA-MB-468; test: Cytotoxicity against human MDA-MB-468 cells assessed as cell growth at 1 uM after 48 hrs by sulforhodamine B assay; conditions: MDA-MB-468, 48 h, read-out: Activity
# [16] = tested on: UACC-62; test: Cytotoxicity against human UACC62 cells assessed as cell growth at 0.001 uM after 48 hrs by sulforhodamine B assay; conditions: UACC-62, 48 h, read-out: Activity
# [17] = tested on: NCI-H322M; test: Cytotoxicity against human NCI-H322M cells assessed as cell growth at 100 nM after 48 hrs by sulforhodamine B assay; conditions: read-out: Activity
# [18] = tested on: MDA-MB-231; test: Cytotoxicity against human MDA-MB-231 cells assessed as cell growth at 100 nM after 48 hrs by sulforhodamine B assay; conditions: MDA-MB-231, 48 h, read-out: Activity
# [19] = tested on: NCI/ADR-RES; test: Cytotoxicity against human NCI/ADR-RES cells assessed as cell growth at 10 uM; conditions: read-out: Activity; outline: as §3
# [20] = tested on: UO-31; test: Cytotoxicity against human UO31 cells assessed as cell growth at 10 uM; conditions: read-out: Activity; outline: as §3
# [21] = tested on: NCI-H322M; test: Cytotoxicity against human NCI-H322M cells assessed as cell growth at 0.001 uM after 48 hrs by sulforhodamine B assay; conditions: read-out: Activity
# [22] = tested on: HL-60(TB); test: Cytotoxicity against human HL-60(TB) cells assessed as cell growth at 100 nM after 48 hrs by sulforhodamine B assay; conditions: HL-60, 48 h, read-out: Activity
# Outline: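 NCI 60-cell panel. Cells are grown in RPMI 1640 with 5% FBS and 2 mM L-glutamine, seeded at 5000–40,000 cells/well according to doubling time, and preincubated 24 h. Time-zero plates are TCA-fixed. Compound from DMSO stock is given at five 10-fold or 1/2-log concentrations for 48 h at 37 °C, 5% CO2. Suspension cells are fixed with 80% TCA (final 16%) and SRB-stained, with absorbance at 515 nm. Percent growth is derived from Tz, control and test readings.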
# [23] = tested on: SN12C; test: Growth inhibition of human SN12C cells after 48 hrs by sulforhodamine B assay; outline: as §1
# [24] = tested on: A498; test: Growth inhibition of human A498 cells after 48 hrs by sulforhodamine B assay; conditions: A498, 48 h
# Outline: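 NCI five-dose SRB assay in RPMI 1640 with 5% FBS and 2 mM L-glutamine. Cells were preincubated 24 h, then exposed 48 h at 37 °C to five concentrations (10-fold or half-log serial dilutions from DMSO stocks). TCA fixation, SRB staining, and absorbance at 515 nm followed. IC50 was taken where [(Ti−Tz)/(C−Tz)]×100 = 50, with Tz as time-zero cell density.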
# [25] = tested on: KM12; test: Growth inhibition of human KM12 cells after 48 hrs by sulforhodamine B assay; conditions: KM12, 48 h; for CC50: read-out: LC50 (the source's name); outline: as §1
# [26] = tested on: TK-10; test: Cytotoxicity against human TK10 cells assessed as cell growth at 10 uM after 48 hrs by sulforhodamine B assay; conditions: TK-10, 48 h, read-out: Activity
SMILES,growth at 10 µM [1],GI50 [2],TGI [2],CC50 [2],GI50 [3],LC50 (50% net cell kill) [3],TGI [3],growth at 0.001 µM [4],GI50 [5],TGI [5],CC50 [5],growth at 0.001 µM [6],growth at 0.01 µM [7],growth at 10 µM [8],growth at 0.001 µM [9],growth at 10 µM [10],growth at 1 µM [11],growth at 0.1 µM [12],growth at 0.1 µM [13],growth at 10 µM [14],other results
COc1cc(C)cc(-c2c(-c3ccnc(-c4ccc(N(C)C)cc4)c3)cnn2CC#N)c1,16%,0.0479 µM,> 100 µM,> 100 µM,0.0584 µM,> 100 µM,3.82 µM,95%,0.276 µM,> 100 µM,> 100 µM,93%,80%,-14.7%,96%,27%,12%,2%,-51%,22.2%,growth at 1 µM [15]: -57%; growth at 0.001 µM [16]: 96%; growth at 0.1 µM [17]: 20%; growth at 0.1 µM [18]: -5%; growth at 10 µM [19]: -15.4%; growth at 10 µM [20]: 22.1%; growth at 0.001 µM [21]: 97%; growth at 0.1 µM [22]: -26%; GI50 [23]: 0.398 µM; LC50 [23]: > 100 µM; TGI [23]: > 100 µM; GI50 [24]: 0.132 µM; LC50 [24]: > 100 µM; TGI [24]: > 100 µM; GI50 [25]: 0.0475 µM; TGI [25]: 0.264 µM; CC50 [25]: > 100 µM; growth at 10 µM [26]: 34%
COc1cc(C)cc(-c2nn(CC#N)cc2-c2ccc(-c3cccc(C(C)=O)c3)nc2)c1,-57%,1.31 µM,6.06 µM,> 100 µM,0.365 µM,> 100 µM,> 100 µM,96%,3.45 µM,84 µM,> 100 µM,99%,91%,-27.8%,99%,12.5%,23%,59%,87%,38.8%,growth at 1 µM [15]: -42%; growth at 0.001 µM [16]: 94%; growth at 0.1 µM [17]: 95%; growth at 0.1 µM [18]: 85%; growth at 10 µM [19]: -25.8%; growth at 10 µM [20]: 33.8%; growth at 0.001 µM [21]: 94%; growth at 0.1 µM [22]: 66%; GI50 [23]: 6.08 µM; LC50 [23]: > 100 µM; TGI [23]: > 100 µM; GI50 [24]: 1.08 µM; LC50 [24]: 72.5 µM; TGI [24]: 5.14 µM; GI50 [25]: 2.23 µM; TGI [25]: 13.9 µM; CC50 [25]: > 100 µM; growth at 10 µM [26]: -29%
COc1cc(C)cc(-c2c(-c3ccnc(-c4ccc(C(C)=O)cc4)c3)cnn2CC#N)c1,-27%,2.87 µM,> 100 µM,> 100 µM,0.795 µM,> 100 µM,> 100 µM,96%,3.9 µM,> 100 µM,> 100 µM,96%,91%,10.6%,95%,100%,19%,83%,89%,91.4%,growth at 1 µM [15]: -48%; growth at 0.001 µM [16]: 93%; growth at 0.1 µM [17]: 100%; growth at 0.1 µM [18]: 86%; growth at 10 µM [19]: 60.1%; growth at 10 µM [20]: 57.4%; growth at 0.001 µM [21]: 102%; growth at 0.1 µM [22]: 88%; GI50 [23]: 4.49 µM; LC50 [23]: > 100 µM; TGI [23]: > 100 µM; GI50 [24]: 2.03 µM; LC50 [24]: > 100 µM; TGI [24]: > 100 µM; GI50 [25]: 2.87 µM; TGI [25]: > 100 µM; CC50 [25]: > 100 µM; growth at 10 µM [26]: 60%
Cc1cc(O)cc(-c2nn(CC#N)cc2-c2ccnc(-c3ccc(N(C)C)cc3)c2)c1,-32%,2.54 µM,7.93 µM,> 100 µM,2.55 µM,> 100 µM,32.8 µM,97%,4.48 µM,24.8 µM,> 100 µM,96%,96%,-43.2%,97%,41.9%,29%,91%,94%,39%,growth at 1 µM [15]: -50%; growth at 0.001 µM [16]: 90%; growth at 0.1 µM [17]: 93%; growth at 0.1 µM [18]: 84%; growth at 10 µM [19]: 6.33%; growth at 10 µM [20]: 52.4%; growth at 0.001 µM [21]: 94%; growth at 0.1 µM [22]: 98%; GI50 [23]: 4.28 µM; LC50 [23]: > 100 µM; TGI [23]: 30 µM; GI50 [24]: 3.03 µM; LC50 [24]: > 100 µM; TGI [24]: 13.4 µM; GI50 [25]: 1.63 µM; TGI [25]: 7.66 µM; CC50 [25]: 29.2 µM; growth at 10 µM [26]: -14%
COc1cc(C)cc(-c2nn(CC#N)cc2-c2ccnc(-c3ccc(N(C)C)cc3)c2)c1,-5%,0.253 µM,0.655 µM,> 100 µM,0.161 µM,> 100 µM,> 100 µM,97%,0.514 µM,> 100 µM,> 100 µM,105%,99%,-22.6%,96%,2.79%,5%,-22%,2%,21.1%,growth at 1 µM [15]: -55%; growth at 0.001 µM [16]: 91%; growth at 0.1 µM [17]: 49%; growth at 0.1 µM [18]: 52%; growth at 10 µM [19]: -28%; growth at 10 µM [20]: 37.9%; growth at 0.001 µM [21]: 99%; growth at 0.1 µM [22]: -3%; GI50 [23]: 0.73 µM; LC50 [23]: > 100 µM; TGI [23]: 33.1 µM; GI50 [24]: 0.246 µM; LC50 [24]: > 100 µM; TGI [24]: 0.818 µM; GI50 [25]: 0.31 µM; TGI [25]: 1.62 µM; CC50 [25]: 25.5 µM; growth at 10 µM [26]: -3%
